PMC9136973 (ACS Central Science, 2022)
In brackets after ≈: the same amount, converted by molar mass. One block for each molecule: values may come before it.

How the values were obtained:
Hsp70, Hsp40, and Hsp27 = assay: Immunoblot of heat shock response proteins in K562 cells; assay type: cell-based, human; details: 48 h, cytotoxic concentration
MOLT-4 cells = assay: Xenotransplantation in zebrafish embryos; assay type: in vivo; details: 500 nM, 48 h
How it was run: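 Wild-type TE zebrafish embryos at 32 hpf each received ~1 nL (~200) CFDA SE-labeled MOLT-4 cells into the perivitelline space, then 1 h at 28 °C. Well-engrafted embryos were treated with test compound (500 nM) or DMSO for 48 h at 35 °C, with development monitored. Embryos were dissociated through a 40 μm strainer and labeled cells quantified by flow cytometry. Fold change was taken against the DMSO-group mean.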

[1] = biological target: recombinant Hsp90α CTD protein (Homo sapiens, UniProt P07900); assay: Cell-free thermal shift assay; assay type: binding; details: 100 µM
How it was run: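 Recombinant human Hsp90α CTD (residues 563–732, 5 μM) was mixed with test compound in 1× PBS, pH 7.5, and incubated for 2 h. SYPRO orange (6×) was added and samples were heated with increasing temperature up to 95 °C. Tm was compared with the DMSO vehicle control.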

[2] = Aqueous thermodynamic solubility; assay type: physicochemical; details: phosphate-buffered saline, pH 7.4

recombinant Hsp90α CTD protein, sequence (P07900 563-732): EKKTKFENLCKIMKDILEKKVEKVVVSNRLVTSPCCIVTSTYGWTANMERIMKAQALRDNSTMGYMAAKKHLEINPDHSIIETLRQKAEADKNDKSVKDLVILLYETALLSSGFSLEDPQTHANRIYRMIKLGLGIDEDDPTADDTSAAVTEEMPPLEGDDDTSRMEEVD

Structure (SMILES): CCNC(=O)c1noc(-c2cc(C(C)C)c(O)cc2O)c1-c1ccc(CN2CCOCC2)cc1 [AUY922]
- induction of heat shock response (expression of Hsp70, Hsp40, Hsp27) (Hsp70, Hsp40, and Hsp27): led to HSR induction
- toxicity on the development of xenotransplanted embryos (MOLT-4 cells): No toxicity
- number of transplanted MOLT4 cells vs DMSO-treated group (MOLT-4 cells; flow cytometry): significantly reduced

- effect on thermal stability of Hsp90α CTD protein [1]: stabilized
Structure (SMILES): CO[C@H]1[C@H](OC(=O)c2ccc(C)[nH]2)[C@H](O)[C@@H](Oc2ccc3c(O)c(NC(=O)c4c[nH]c(C(=O)Nc5c(O)c6ccc(O[C@H]7OC(C)(C)[C@@H](OC)[C@H](OC(=O)c8ccc(C)[nH]8)[C@@H]7O)c(C)c6oc5=O)c4C)c(=O)oc3c2C)OC1(C)C [coumermycin A1]

- solubility thermodynamic [2]: 95 µM (≈ 27.9 µg/mL)
Structure (SMILES): Cc1nccn1CC1CCc2c(c3ccccc3n2C)C1=O (centres unmarked) [Ondansetron]
